# Assay results as given in ChEMBL document CHEMBL5032526 (Eur J Med Chem, 2021).
# How the values were obtained:
# Huh-7 = test: (§1) Cytotoxicity against human Huh-7 cells assessed as reduction in cell viability measured after 24 hrs by CellTiter-Glo analysis; format: cell-based; conditions: huh-7, 24 h
# [1] = Selectivity index, ratio of CC50 for human Huh-7 cells to IC50 for Antiviral activity against Ebola virus trVLP infected in human Huh-7 cells; format: toxicity, cell-based; conditions: read-out: Ratio CC50/IC50
# Ebolavirus [2] = test: Antiviral activity against Ebola virus constitutively expressed firefly infected in human Huh-7 cells expressing pretreated for 1 hrs followed by viral infection and measured after 24 hrs by dual luciferase reporter assay; format: functional, organism-based; conditions: Orthoebolavirus
# In short: (§2)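 Huh-7 cells were transfected in suspension with EBOV VP35, NP, VP30 and L plasmids plus constitutive firefly (ce-FF). At 24 h, compounds were added in triplicate (0-50 µM, 2-fold series) for 1 h before trVLP infection.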
# SARS-CoV-2 [3] = test: Antiviral activity against SARS Cov-2 USA/WA1/2020 infected in Vero E6 cells assessed as reduction in virus-induced cytopathic effect preincubated for 1 hr followed by viral infection and measured after 48 hrs post infection; format: functional, organism-based; conditions: Severe acute respiratory syndrome coronavirus 2, USA/WA1/2020, Vero C1008
# Ebolavirus [4] = test: Antiviral activity against Ebola virus trVLP infected in human Huh-7 cells pretreated for 1 hrs followed by viral infection and measured after 24 hrs by dual luciferase reporter assay; format: functional, organism-based; conditions: Orthoebolavirus; in short: as §2
# [5] = (§3) Cytotoxicity against human Calu-3 cells assessed as reduction in cell viability after 48 hrs by Cell-Tox green based fluorescence assay; conditions: Calu-3 cells
# In short: (§4)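 Calu3 cells (1 x 10^4) were plated and exposed 24 h later to 3-fold serial compound dilutions. At 48 h, CellTox Green fluorescence was read, and CC50 was fitted by four-parameter nonlinear regression.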
# [6] = as §1; format: cell-based; conditions: Huh-7 cells
# Ebolavirus [7] = test: Antiviral activity against wild type Ebola virus infected in human HeLa cells assessed as reduction in viral infection measured after 24 hrs by Hoechst 33342 staining based microscopic analysis; format: functional, organism-based; conditions: Orthoebolavirus
# [8] = Metabolic stability in human plasma assessed as drug degradation at 10 uM after 1 hr by LC-QTOF-MS analysis; format: ADME, cell-free; conditions: read-out: Drug degradation
# In short: (§5)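 Compound (10 µM) was incubated in human plasma at 37 °C, with aliquots taken from 0 to 24 h. Proteins were precipitated with cold ethanol (30 min, -20 °C), and samples were centrifuged and concentrated. Analysis was by LC-QTOF-MS with a ±0.1 m/z EIC window, and % digestion was calculated from peak area relative to 0 min.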
# SARS-CoV-2 [9] = test: Antiviral activity against SARS coronavirus 2 USA/WA1/2020 infected in Calu-3 cells assessed as reduction in virus-induced cytopathic effect preincubated for 1 hr followed by viral infection and measured after 48 hrs; format: functional, organism-based; conditions: Severe acute respiratory syndrome coronavirus 2, USA/WA1/2020, Calu-3
# SARS-CoV-2 [10] = test: Antiviral activity against SARS Cov-2 USA_WA1/2020 infected in HAE cells measured upto 72 hrs by qRT-PCR method; format: functional, organism-based; conditions: Severe acute respiratory syndrome coronavirus 2, USA_WA1/2020, HAE
# SARS-CoV-2 [11] = test: Antiviral activity against SARS Cov-2 USA_WA1/2020 infected in human Calu-3 cells measured upto 72 hrs by qRT-PCR method; format: functional, organism-based; conditions: Severe acute respiratory syndrome coronavirus 2, USA_WA1/2020, Calu-3, 72 h
# [12] = Metabolic stability in human plasma assessed as compound remaining at 10 uM after 2 hrs by LC-QTOF-MS analysis; format: ADME, cell-free; in short: as §5
# [13] = Selectivity index, ratio of CC50 for human Huh-7 cells to IC50 for Antiviral activity against Ebola virus constitutively expressed firefly; format: toxicity; conditions: read-out: Ratio CC50/IC50
# [14] = Selectivity index, ratio of CC50 for African green monkey Vero E6 cells to IC50 for Antiviral activity against SARS coronavirus 2 USA/WA1/2020 infected in Vero E6 cells assessed as reduction in virus-induced cytopathic effect; format: toxicity, cell-based, Vero C1008; conditions: read-out: Ratio CC50/IC50
# Calu-3 = test: as §3; conditions: calu-3, 48 h; in short: as §4
# [15] = Selectivity index, ratio of CC50 for human Calu-3 cells to IC50 for Antiviral activity against SARS coronavirus 2 USA/WA1/2020 infected in human Calu3 cells assessed as reduction in virus-induced cytopathic effect; format: toxicity, cell-based; conditions: read-out: Ratio CC50/IC50
# [16] = Metabolic stability in human plasma assessed as compound remaining at 10 uM after 4 hrs by LC-QTOF-MS analysis; format: ADME, cell-free; conditions: read-out: Stability; in short: as §5
SMILES,CC50 (Huh-7),selectivity ratio [1],IC50 (Ebolavirus [2]),IC50 (SARS-CoV-2 [3]),IC50 (Ebolavirus [4]),CC50 at 48 h [5],CC50 at 24 h [6],IC50 (Ebolavirus [7]),"metabolised at 1 h, 10 µM [8]",IC50 (SARS-CoV-2 [9]),EC50 (SARS-CoV-2 [10]),EC50 (SARS-CoV-2 [11]),"remaining at 2 h, 10 µM ([12]; read-out: Stability)",selectivity ratio [13],selectivity ratio [14],CC50 (Calu-3),selectivity ratio [15],"remaining at 4 h, 10 µM [16]","Stability ([12]; 2 h, 10 µM)"
CCSCCCCCCCCCCCC(=O)O,> 50 µM,> 50,> 50 µM,> 50 µM,> 50 µM,–,–,–,–,–,–,–,–,–,–,–,–,–,–
CCCCCCCCCCOCCC(=O)O,> 50 µM,> 50,> 50 µM,> 50 µM,> 50 µM,–,–,–,–,–,–,–,–,–,–,–,–,–,–
CCC(CC)COC(=O)[C@H](C)N[P@](=O)(OC[C@H]1O[C@@](C#N)(c2ccc3c(N)ncnn23)[C@H](O)[C@@H]1O)Oc1ccccc1,–,–,24 µM,0.85 µM,0.32 µM,> 50 µM,> 50 µM,1 µM,13%,0.06 µM,0.01 µM,0.28 µM,47%,–,–,–,–,–,–
CCSCCCCCCCCCCCC(=O)O[C@@H]1[C@H](O)[C@@H](CO[P@@](=O)(N[C@H](C)C(=O)OCC(CC)CC)Oc2ccccc2)O[C@@]1(C#N)c1ccc2c(N)ncnn12,41 µM,164,29 µM,3.5 µM,0.25 µM,–,–,–,–,–,–,–,–,1.41,> 14.2,–,–,–,–
CCCCCCCCCCOCCC(=O)O[C@@H]1[C@H](O)[C@@H](CO[P@@](=O)(N[C@H](C)C(=O)OCC(CC)CC)Oc2ccccc2)O[C@@]1(C#N)c1ccc2c(N)ncnn12,15 µM,50,36 µM,4.6 µM,0.3 µM,–,–,–,–,–,–,–,–,0.417,> 10.9,–,–,–,–
CCCCCCCCCCOCCC(=O)O[C@H]1[C@@H](O)[C@](C#N)(c2ccc3c(N)ncnn23)O[C@@H]1CO[P@@](=O)(N[C@H](C)C(=O)OCC(CC)CC)Oc1ccccc1,7.4 µM,46.3,14 µM,2 µM,0.16 µM,–,–,–,–,0.18 µM,–,–,–,0.529,> 25.6,34.3 µM,> 191,–,–
CCCCCCCCCCCCCCCC(=O)O[C@@H]1[C@H](O)[C@@H](CO[P@@](=O)(N[C@H](C)C(=O)OCC(CC)CC)Oc2ccccc2)O[C@@]1(C#N)c1ccc2c(N)ncnn12,> 50 µM,> 6.94,> 50 µM,–,7.2 µM,–,–,–,–,3.6 µM,–,–,–,–,–,> 50 µM,> 13.9,–,–
CCC(CC)COC(=O)[C@@H](C)N[P@](=O)(OC[C@H]1O[C@@](C#N)(c2ccc3c(N)ncnn23)[C@H](O)[C@@H]1OC(=O)CCCCCCCCCCCN=[N+]=[N-])Oc1ccccc1,20 µM,44.4,> 50 µM,3 µM,0.45 µM,–,–,0.83 µM,–,0.51 µM,–,–,–,–,> 16.6,> 50 µM,> 98,77.9%,Stable
CCCCCCCCCCCCCCCC(=O)O[C@H]1[C@@H](O)[C@](C#N)(c2ccc3c(N)ncnn23)O[C@@H]1CO[P@@](=O)(N[C@H](C)C(=O)OCC(CC)CC)Oc1ccccc1,> 50 µM,> 172,> 50 µM,–,2.9 µM,–,–,–,–,1.6 µM,–,–,–,–,–,> 50 µM,> 32.3,–,–
CCCCCCCCCCCCCC(=O)O[C@H]1[C@@H](OC(=O)CCCCCCCCCCCCC)[C@](C#N)(c2ccc3c(N)ncnn23)O[C@@H]1CO[P@@](=O)(N[C@H](C)C(=O)OCC(CC)CC)Oc1ccccc1,> 50 µM,> 4.13,> 50 µM,31 µM,12.1 µM,–,–,–,–,–,–,–,–,–,> 1.59,–,–,–,–
[N-]=[N+]=NCCCCCCCCCCCC(=O)O,> 50 µM,> 50,> 50 µM,> 50 µM,> 50 µM,–,–,–,–,–,–,–,–,–,–,–,–,–,–
CCC(CC)COC(=O)[C@@H](C)N[P@](=O)(OC[C@H]1O[C@@](C#N)(c2ccc3c(N)ncnn23)[C@H](OC(=O)CCCCCCCCCCCN=[N+]=[N-])[C@@H]1O)Oc1ccccc1,–,54,> 50 µM,4.6 µM,0.5 µM,–,27 µM,0.19 µM,–,–,–,–,–,–,> 10.9,–,–,–,–
CCCCCCCCCCCCCC(=O)O[C@H]1[C@@H](O)[C@](C#N)(c2ccc3c(N)ncnn23)O[C@@H]1CO[P@@](=O)(N[C@H](C)C(=O)OCC(CC)CC)Oc1ccccc1,> 50 µM,> 70.4,> 50 µM,2.3 µM,0.71 µM,–,–,–,–,0.24 µM,–,–,–,–,> 22.1,> 50 µM,> 208,–,–
CCCCCCCCCCCCCC(=O)O[C@@H]1[C@H](O)[C@@H](CO[P@@](=O)(N[C@H](C)C(=O)OCC(CC)CC)Oc2ccccc2)O[C@@]1(C#N)c1ccc2c(N)ncnn12,> 50 µM,> 74.6,> 50 µM,2.4 µM,0.67 µM,–,–,–,–,0.29 µM,–,–,–,–,> 20.7,> 50 µM,> 172,–,–
CCSCCCCCCCCCCCC(=O)O[C@H]1[C@@H](O)[C@](C#N)(c2ccc3c(N)ncnn23)O[C@@H]1CO[P@@](=O)(N[C@H](C)C(=O)OCC(CC)CC)Oc1ccccc1,23 µM,82.1,> 50 µM,2.4 µM,0.28 µM,–,–,–,–,0.25 µM,–,–,–,–,> 20.5,> 50 µM,> 200,–,–
CCCCCCCCCCCCCC(=O)O [MYRISTIC ACID],> 50 µM,> 50,> 50 µM,> 50 µM,> 50 µM,–,–,–,–,–,–,–,–,–,–,–,–,–,–
